M4 PAM = CHRM4 positive allosteric modulation. P08173. CHO-K1 hM4/Gqi5, Fluo-8 calcium fluorescence, ACh EC20; 0% = ACh EC20, 100% = maximal ACh. activation, % at 3 µM. 360,000 compounds, 0.4% hits. AID 624126;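 active = activation above its plate's cutoff, the mean activation of sample wells plus 3 SD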
CHRM5 PAM = potentiates acetylcholine response at human M5 receptor. activation, % at 3 µM. CHO-K1 hM5, Fluo-8 calcium, ACh EC20 PAM; 0% = ACh EC20, 100% = ACh EC100. 360,000 compounds, 0.3% hits. P08912;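 active = activation above the run cutoff, the mean activation of all test compounds plus 3 SD, cut at about 18% in these data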
Target sequence (P08912 whole entry, looked up): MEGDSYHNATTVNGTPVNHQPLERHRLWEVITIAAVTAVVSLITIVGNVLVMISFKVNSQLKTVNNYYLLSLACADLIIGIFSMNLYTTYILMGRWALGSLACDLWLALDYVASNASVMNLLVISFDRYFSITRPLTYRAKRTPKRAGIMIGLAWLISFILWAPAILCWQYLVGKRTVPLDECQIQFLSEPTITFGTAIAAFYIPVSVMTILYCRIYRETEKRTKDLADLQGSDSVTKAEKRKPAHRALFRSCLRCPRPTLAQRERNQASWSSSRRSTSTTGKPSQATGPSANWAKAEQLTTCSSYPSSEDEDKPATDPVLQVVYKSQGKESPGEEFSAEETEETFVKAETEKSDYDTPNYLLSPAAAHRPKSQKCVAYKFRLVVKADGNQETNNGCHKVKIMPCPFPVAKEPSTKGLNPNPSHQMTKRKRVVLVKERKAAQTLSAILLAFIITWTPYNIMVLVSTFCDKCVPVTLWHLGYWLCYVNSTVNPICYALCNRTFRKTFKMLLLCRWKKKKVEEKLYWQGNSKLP
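Measured by: Fluo-8 calcium fluorescence; material: human M5 receptor in CHO-K1 cells; schedule: Post-acetylcholine fluorescence recording 140 s; benchmarks: low control EC20 acetylcholine (0%), high control EC100 acetylcholine (100%); read-out: Max/basal fluorescence ratio as % of EC20–EC100 ACh window; compound: single dose, 3 µM nominal final test concentration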
CHRM4 antagonist = antagonists of human muscarinic M4 receptor (CHRM4); P08173; CHO-hM4 cells, ACh EC80, Fluo-8 calcium fluorescence; inhibition, % at 3 µM; 360,000 compounds, 0.73% hits; AID 624125;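 active = inhibition above its plate's cutoff, the mean inhibition of sample wells plus 3 SD, cut at about 27% in these data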
M5 antag = antagonists of human muscarinic M5 receptor (CHRM5); P08912; CHO-hM5 cells, Fluo-8 calcium fluorescence, ACh EC80; inhibition, % at 3 µM; 360,000 compounds, 0.59% hits;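 active = inhibition above a per-plate cutoff, the mean of that plate's test compounds plus 3 SD, cut at about 27% in these data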
CHRM5 agonist = agonists of human muscarinic M5 receptor (CHRM5); P08912; activation, % at 3 µM; AID 624037; CHO-K1 hM5 cells, Fluo-8 calcium fluorescence; 0% DMSO wells, 100% maximal acetylcholine response; 360,000 compounds, 0.19% hits;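 active = activation above the run's mean over test compounds plus 3 SD, cut at about 23% in these data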;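 note: signal is peak over basal fluorescence ratio across the kinetic read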
CHRM4 agonist = agonists of human muscarinic M4 receptor (CHRM4) | P08173 | CHO-K1 hM4/Gqi5, Fluo-8 calcium fluorescence; vehicle 0%, full acetylcholine response 100% | activation, % at 3 µM | 360,000 compounds, 0.14% hits | AID 624127;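 active = activation above the run mean over all test wells plus 3 SD, cut at about 32% in these data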;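 note: peak over basal fluorescence ratio per well then scaled between controls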
Numbers stand for hits; – = inactive. The list is not random: actives were taken first. Their share in the collection is about 1.9%.

SMILES | M4 PAM | CHRM5 PAM | CHRM4 antagonist | M5 antag | CHRM5 agonist | CHRM4 agonist
CC(C)N1CSC(=S)N(Cc2ccccc2)C1 | – | 18 | – | – | – | –
NC(=O)c1ccsc1NC(=O)COC(=O)/C=C/c1ccc([N+](=O)[O-])cc1 | – | – | – | – | – | –
Nc1[nH]c2cc([N+](=O)[O-])ccc2c1-c1ccccn1 | – | – | – | 31.7 | 26.0 | 54.3
CSCCC(NS(=O)(=O)c1ccc(Cl)cc1)C(=O)OCC(=O)c1c(C)[nH]c2ccccc12 (stereo unspecified) | – | – | 32.7 | – | – | –
Cc1ccccc1C(=O)NC(NC(=S)Nc1ccc(S(N)(=O)=O)cc1)C(Cl)(Cl)Cl (stereo unspecified) | 24 | – | – | – | – | –
O=C(N=C1SC2CS(=O)(=O)CC2N1c1cccc(Cl)c1)C1CCCO1 (stereo unspecified) | – | – | – | – | – | –
COc1ccc(CCNC(=O)c2ccc3c(c2)N(Cc2ccc(C)cc2)CCS3)cc1OC | – | – | – | 39 | – | –
COc1ccc(OCC(=O)N(Cc2sccc2C)C2CCS(=O)(=O)C2)cc1 (stereo unspecified) | – | – | – | – | – | –
COc1ccccc1CNC(=O)COC(=O)CSc1ccc(C)c(C)c1 | – | – | – | – | – | –
Cc1c(NC(=O)c2cc(-c3cccs3)nc3ccccc23)c(=O)n(-c2ccccc2)n1C | – | – | – | 27.1 | – | –
CCN(CC)S(=O)(=O)c1cccc(NC(=O)/C=C/c2ccc([N+](=O)[O-])cc2)c1 | – | – | – | – | – | –
COc1ccc(N2CCN(C(=O)COC(=O)c3nc(Cl)ccc3Cl)CC2)cc1 | – | – | – | – | – | –
CC(C)Cn1c(N)c(C=O)c(=O)n(C)c1=O | – | 18 | – | – | – | –
COc1ccc(C(=O)N2CCN(c3nc(C4CC4)nc4sc(C)c(C)c34)CC2)cc1 | 20 | – | – | – | – | –
CC(CCCN(C)C)C(Cc1ccccc1)c1ccccc1 (stereo unspecified) | – | – | 29 | 31 | – | –
Cc1c(Cl)cccc1NC(=O)CNC(=O)c1ccc(F)cc1 | – | – | – | – | – | –
CO/N=C/C(C#N)=C/c1ccc(OC)c(OC)c1 | 20 | – | – | – | – | –
O=C(NCc1nc2ccccc2[nH]1)C1=C[C@@H](c2ccc(C(F)(F)F)cc2)C[C@@H](OCCCCO)O1 | – | – | – | – | – | –
Cc1c(CC(=O)O)c(=O)oc2c(C)c3occ(-c4ccccc4)c3cc12 | – | – | 46 | – | – | –
CN(C)S(=O)(=O)N1C(=O)c2ccccc2C1=O | – | – | – | – | – | –
CCc1sc(C(=O)Nc2ncccc2O)cc1C | 20 | – | – | – | – | –
CN(C)CCC(=O)C(Cc1ccccc1)c1ccccc1 (stereo unspecified) | – | – | 35 | – | – | –
Cc1ccc(S(=O)(=O)N2CCOCC2)cc1C(=O)N1CCN(c2ccc(C(F)(F)F)cn2)CC1 | – | – | – | – | – | –
O=C(CN1CCCC1)N1c2ccccc2Sc2ccc(C(F)(F)F)cc21 | – | – | 95.1 | 98.8 | – | –
COCCCn1c(=O)/c(=C\c2cccc(OC)c2OC)s/c1=C(/C#N)C(=O)Nc1ccc(C(=O)O)cc1 | – | – | – | – | – | –
SMILES | M4 PAM | CHRM5 PAM | CHRM4 antagonist | M5 antag | CHRM5 agonist | CHRM4 agonist
CCCCCC(C)NC(=O)CN1C(=O)NC(C)(c2ccc3ccccc3c2)C1=O (stereo unspecified) | 23 | – | – | – | – | –
CC(=O)Nc1ccc(C(=O)N2CCCC(c3cc(C(=O)NCc4ccccc4)no3)C2)cc1 (stereo unspecified) | – | – | – | – | – | –
O=C1c2cccc3c(O)ccc(c23)C(=O)N1Cc1ccccc1 | – | – | 46.7 | 56.5 | 173.1 | 178.3
O=C(NCCCn1ccnc1)C(=O)NCC(c1ccco1)N1CCN(c2ccccc2)CC1 (stereo unspecified) | – | – | 33 | – | – | –
CC(C)(C)c1ccc(CC(=O)N2CCC2(C)C(=O)NS(=O)(=O)c2ccc(Cl)s2)cc1 (stereo unspecified) | – | – | – | – | – | –
Cc1cc2c3c(c1)C(C)CC(C)(C)N3C(=O)C2=O (stereo unspecified) | – | – | – | – | – | –
C=CCC(CC=C)(NC(=O)c1ccccc1)c1ccccc1 | – | – | – | – | – | –
Nc1nc(Cl)cc(N2CCC(c3cc(-c4ccc(Cl)cc4)n[nH]3)CC2)n1 | – | – | 36 | 39 | – | –
C[C@H]1CN([C@@H](C)CO)C(=O)Cc2cc(NC(=O)CCC(F)(F)F)ccc2O[C@H]1CN(C)S(=O)(=O)c1ccc(F)cc1 | – | – | 62.9 | – | – | –
CCc1nc2c(OCc3cccc(Cl)c3)cccn2c1N(C)C(=O)CC(C)C | – | – | – | – | – | –
Cc1ccc(NC(=S)NCc2ccc(S(N)(=O)=O)cc2)c(C)c1 | – | – | 28 | – | – | –
Cc1oc(S(=O)(=O)N2CCCCC2)cc1NC(=O)Nc1ccc(Cl)cc1 | – | – | – | 32 | – | –
CCOC(=O)c1c(NC(=O)CN(CC)CC)sc2c1CCN(C(=O)OCC)C2 | – | – | – | – | – | –
O=C(NCc1cccnc1)/C(=C/c1ccc(-c2ccc(Cl)cc2)o1)S(=O)(=O)c1ccccc1 | – | – | 28 | – | – | –
CN1CCc2c(sc3nc(SCC(=O)NCc4ccco4)n(-c4ccccc4)c(=O)c23)C1 | – | – | – | – | – | –
O=C1OC=NC1=Cc1ccccc1 | – | – | – | – | – | –
Cc1cc(S(=O)(=O)c2ccc(Cl)cc2)nc(S(=O)(=O)c2ccc(Cl)cc2)c1C#N | – | – | 87.5 | – | – | –
CC(C)C(NC(=O)OCc1ccccc1)C(=O)NC1CCCCC1 (stereo unspecified) | 31 | – | – | – | – | –
OCCN(CC#CC(O)(c1ccccc1)c1cccc(F)c1)CCO (stereo unspecified) | – | – | – | – | – | –
COc1ccc(-c2cc(C(=O)OCC(=O)c3cccc([N+](=O)[O-])c3)c3cc(C)ccc3n2)cc1 | 23.0 | – | – | – | – | –
CC(CN1C(C)CCCC1C)OC(=O)c1ccccc1Br (stereo unspecified) | – | – | – | – | – | –
